Here are results for 36 compounds from ChEMBL document CHEMBL1641463, “Discovery of a series of potent arylthiadiazole H(3) antagonists” (Bioorg Med Chem Lett, 2011).

One data set deals with Histamine H3 receptor (Homo sapiens, UniProt Q9Y5N1). The data set is described as follows: Displacement of [3H]-N-alpha-methylhistamine from human recombinant histamine H3 receptor expressed in HEK cells after 30 mins by scintillation counting. Type of data set: cell-based, HEK293. Summed up: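 P2 membrane pellet from HEK cells expressing recombinant human H3, 3 µg protein per well, in 50 mM Tris–HCl pH 7.4 with 1 nM [3H]N-methylhistamine (82 Ci/mmol). Compound tested at half-log steps across five orders of magnitude. Nonspecific binding defined with 10^-5 M thioperamide. 30 min at 30 °C, then filtration on 0.3% PEI-soaked GF/B filters, three buffer rinses, scintillation counting. Ki from nonlinear least-squares curve fit.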
Histamine H3 receptor, sequence (Q9Y5N1 whole entry): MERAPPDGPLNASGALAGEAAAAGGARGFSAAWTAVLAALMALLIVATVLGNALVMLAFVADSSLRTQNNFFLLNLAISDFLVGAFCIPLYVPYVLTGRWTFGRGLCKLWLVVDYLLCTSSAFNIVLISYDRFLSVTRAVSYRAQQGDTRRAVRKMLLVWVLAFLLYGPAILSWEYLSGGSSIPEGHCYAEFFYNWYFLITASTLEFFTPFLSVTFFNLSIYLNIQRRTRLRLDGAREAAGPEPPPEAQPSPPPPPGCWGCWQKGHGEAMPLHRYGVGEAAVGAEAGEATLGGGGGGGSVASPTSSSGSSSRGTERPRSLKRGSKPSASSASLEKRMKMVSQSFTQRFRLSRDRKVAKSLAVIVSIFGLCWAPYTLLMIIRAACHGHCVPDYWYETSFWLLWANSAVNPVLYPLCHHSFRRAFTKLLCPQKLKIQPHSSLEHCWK

The target of the next data set is Cytochrome P450 2D6 (Homo sapiens, UniProt P10635). As to the kind of experiment: Inhibition of CYP2D6. Type of data set: ADME. The gist of the method: (§1)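 CYP3A4, 2D6 and 2C9 inhibition tested under both pre-incubation and co-incubation conditions.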
Cytochrome P450 2D6, sequence (P10635 whole entry): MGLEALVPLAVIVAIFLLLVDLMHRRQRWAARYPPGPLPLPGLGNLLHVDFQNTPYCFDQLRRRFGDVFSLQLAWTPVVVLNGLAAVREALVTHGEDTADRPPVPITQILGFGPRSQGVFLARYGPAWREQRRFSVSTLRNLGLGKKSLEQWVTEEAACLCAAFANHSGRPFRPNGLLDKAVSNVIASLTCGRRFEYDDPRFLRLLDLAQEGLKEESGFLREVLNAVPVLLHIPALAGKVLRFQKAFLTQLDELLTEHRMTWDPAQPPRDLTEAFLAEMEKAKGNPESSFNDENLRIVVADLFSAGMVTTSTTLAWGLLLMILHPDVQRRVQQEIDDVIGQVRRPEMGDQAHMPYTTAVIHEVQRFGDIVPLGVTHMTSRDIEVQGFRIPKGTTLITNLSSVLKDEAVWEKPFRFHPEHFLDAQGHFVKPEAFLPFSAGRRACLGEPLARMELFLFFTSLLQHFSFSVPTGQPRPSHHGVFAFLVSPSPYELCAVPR
A further data set concerns the target Cytochrome P450 3A4 (Homo sapiens, UniProt P08684). As to the kind of experiment: Inhibition of CYP3A4. It is filed as ADME. The gist of the method: as §1
For another data set, the target named is Cytochrome P450 2C9 (Homo sapiens, UniProt P11712). The data set is described as follows: Inhibition of CYP2C9. It is filed as ADME. The gist of the method: as §1
Cytochrome P450 2C9, sequence (P11712 whole entry): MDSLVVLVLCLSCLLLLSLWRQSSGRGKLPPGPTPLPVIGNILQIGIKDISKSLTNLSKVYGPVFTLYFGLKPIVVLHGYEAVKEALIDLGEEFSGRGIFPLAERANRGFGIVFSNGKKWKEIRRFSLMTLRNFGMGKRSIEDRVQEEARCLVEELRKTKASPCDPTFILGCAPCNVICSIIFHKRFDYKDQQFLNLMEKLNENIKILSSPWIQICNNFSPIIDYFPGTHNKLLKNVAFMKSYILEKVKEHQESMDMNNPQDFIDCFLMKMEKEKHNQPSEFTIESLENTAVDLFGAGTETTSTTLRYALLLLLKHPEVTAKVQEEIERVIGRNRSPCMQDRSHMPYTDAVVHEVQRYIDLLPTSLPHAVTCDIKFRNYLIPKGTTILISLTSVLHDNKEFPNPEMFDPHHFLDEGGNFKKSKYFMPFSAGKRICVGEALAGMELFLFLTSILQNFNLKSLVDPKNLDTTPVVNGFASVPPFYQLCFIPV
A short description of data set [1]: AUC (0 to 6 hrs) in rat at 10 mg/kg, po. Conditions: plasma. Further details: time < 6 hr, dose 10 mg/kg, route oral. Type of data set: ADME, organism-based. Summed up:
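Rat exposure measured after a 10 mg/kg oral dose; AUC taken over 0–6 h, in ng·h/ml.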

Data set [2] has as its target Histamine H3 receptor (Mus musculus) (UniProt P58406). As to the kind of experiment: Displacement of [3H]-N-alpha-methylhistamine from histamine H3 receptor in […] mouse cortex after 4 hrs by scintillation counting. Summed up: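 Ex vivo binding in cortex dissected from individual ICR mice, read at 4 h. Cortex homogenized in ice-cold 50 mM Na2HPO4–KH2PO4 pH 6.8 and frozen at −80 °C for at least 12 h; protein measured by BCA. Homogenate incubated 30 min at room temperature with 1 nM [3H]N-methylhistamine and 0.1% BSA; thioperamide defines nonspecific binding. Quadruplicates, filtered on PEI-presoaked GF/B; specific = total − nonspecific.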

A short description of data set [3]: Drug level in mouse brain at 10 mg/kg, po after 4 hrs. It is filed as ADME, organism-based. Set-up: dose 10 mg/kg, route oral. Conditions: read-out: Drug uptake. The gist of the method: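 Mouse brain concentration measured 4 h after a 10 mg/kg oral dose, in ng/g.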

Cytochrome P450 3A4, sequence (P08684 whole entry): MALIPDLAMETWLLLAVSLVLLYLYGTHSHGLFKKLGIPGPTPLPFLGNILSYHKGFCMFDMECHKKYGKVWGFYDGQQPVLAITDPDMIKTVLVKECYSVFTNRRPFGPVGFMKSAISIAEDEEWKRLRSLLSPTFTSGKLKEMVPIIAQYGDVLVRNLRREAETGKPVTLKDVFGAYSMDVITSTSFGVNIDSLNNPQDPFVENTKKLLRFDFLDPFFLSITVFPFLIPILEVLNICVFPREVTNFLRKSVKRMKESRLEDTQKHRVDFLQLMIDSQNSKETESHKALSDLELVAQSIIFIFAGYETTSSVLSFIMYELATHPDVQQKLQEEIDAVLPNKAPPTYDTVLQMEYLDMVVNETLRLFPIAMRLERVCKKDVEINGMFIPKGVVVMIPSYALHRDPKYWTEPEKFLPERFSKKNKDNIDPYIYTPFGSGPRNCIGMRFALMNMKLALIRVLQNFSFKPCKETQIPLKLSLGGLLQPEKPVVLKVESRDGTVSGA
Histamine H3 receptor (Mus musculus), sequence (P58406 whole entry): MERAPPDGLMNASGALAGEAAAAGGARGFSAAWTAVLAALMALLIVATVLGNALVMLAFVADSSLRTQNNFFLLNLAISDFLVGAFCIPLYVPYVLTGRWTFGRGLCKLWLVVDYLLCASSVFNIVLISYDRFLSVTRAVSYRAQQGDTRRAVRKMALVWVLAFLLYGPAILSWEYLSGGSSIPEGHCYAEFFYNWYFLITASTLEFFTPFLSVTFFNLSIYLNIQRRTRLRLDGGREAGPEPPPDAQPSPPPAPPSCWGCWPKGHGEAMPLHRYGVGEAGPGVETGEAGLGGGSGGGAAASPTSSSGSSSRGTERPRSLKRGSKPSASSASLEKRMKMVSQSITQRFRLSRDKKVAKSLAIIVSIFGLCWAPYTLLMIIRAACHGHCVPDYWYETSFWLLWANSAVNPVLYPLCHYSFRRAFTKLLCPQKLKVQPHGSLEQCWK

In general, Ki refers to a measure of affinity in units of concentration, obtained from inhibition or displacement. Turning to `Cc1ccccc1-c1nnc(N2CCC(N3CCCCC3)CC2)s1`, on Histamine H3 receptor, the Ki worked out at 36 nM.

As for `CCN1CCN(c2nnc(-c3ccc(OC)cc3)s2)CC1`, the Ki at Histamine H3 receptor was determined as 162 nM.

Regarding `Cc1cccc(-c2nnc(N3CCC(N4CCCCC4)CC3)s2)c1`, the Ki on Histamine H3 receptor came to 60 nM.

As for `Cc1cccc(-c2nnc(N3CCC(N4CCCCC4)CC3)s2)n1`, at Histamine H3 receptor, the Ki amounted to 6.1 nM.

Regarding `COc1cc(F)cc(-c2nnc(N3CCC(N4CCCCC4)CC3)s2)c1`, the inhibition constant Ki at Histamine H3 receptor was 16 nM.

With `COc1cccc(-c2nnc(N3CCC(N4CCCCC4)CC3)s2)c1`, at Histamine H3 receptor, the Ki came to 31.9 nM.

Consider `COc1ncc(-c2nnc(N3CCC(N4CCCCC4)CC3)s2)s1`, for which the Ki on Histamine H3 receptor is 28 nM.

Consider `COc1ccc(-c2nnc(N3CCN4CCCC4C3)s2)cc1` (stereo not given), for which the Ki on Histamine H3 receptor came out at 653 nM.

Take `CC(=O)c1ccc(-c2nnc(N3CCC(N4CCCCC4)CC3)s2)cc1`: the Ki on Histamine H3 receptor amounted to 65 nM.

`Fc1ccccc1-c1nnc(N2CCC(N3CCCCC3)CC2)s1`: the Ki at Histamine H3 receptor is 36 nM.

Take `c1cnc(-c2nnc(N3CCC(N4CCCCC4)CC3)s2)nc1`: the Ki on Histamine H3 receptor turned out to be 103 nM.

As to `N#Cc1cccc(-c2nnc(N3CCC(N4CCCCC4)CC3)s2)c1`, the Ki at Histamine H3 receptor was found to be 42.6 nM.

On to `Clc1cc(Cl)cc(-c2nnc(N3CCC(N4CCCCC4)CC3)s2)c1`, for which the Ki at Histamine H3 receptor amounted to 72 nM.

As to `COc1ccc(-c2nnc(N3CCC(N4CCCCC4)CC3)s2)cc1`, on Histamine H3 receptor, the Ki was found to be 40.1 nM.

On to `c1n[nH]cc1-c1nnc(N2CCC(N3CCCCC3)CC2)s1`, for which the Ki on Histamine H3 receptor came out at 192 nM.

Turning to `Fc1ccc(-c2nnc(N3CCC(N4CCCCC4)CC3)s2)cc1`, the Ki on Histamine H3 receptor was 39 nM.

Consider `N#Cc1ccc(-c2nnc(N3CCC(N4CCCCC4)CC3)s2)cc1`, for which, at Histamine H3 receptor, the Ki was 36.4 nM.

In the case of `Clc1ccc(-c2nnc(N3CCC(N4CCCCC4)CC3)s2)cc1`, at Histamine H3 receptor, the Ki was determined as 161 nM.

On to `N#Cc1cc(C#N)cc(-c2nnc(N3CCC(N4CCCCC4)CC3)s2)c1`, for which the Ki on Histamine H3 receptor is 23 nM.

Take `CC(=O)c1cccc(-c2nnc(N3CCC(N4CCCCC4)CC3)s2)c1`: the Ki on Histamine H3 receptor came to 4 nM.

As to `O=C(Nc1nnc(N2CCC(N3CCCCC3)CC2)s1)NC1CCCC1`, the INH at Cytochrome P450 2D6, at Cytochrome P450 3A4 and on Cytochrome P450 2C9 was over 20 µM each time. Also, the Ki on Histamine H3 receptor was 48.6 nM.

As a reminder, the AUC(0-t) is the area under the concentration-time curve up to a stated or last time point. Read a high AUC(0-t) as high exposure. For `COc1cc(Cl)cc(-c2nnc(N3CCC(N4CCCCC4)CC3)s2)c1`, the INH on Cytochrome P450 2D6, on Cytochrome P450 3A4 and on Cytochrome P450 2C9 was over 20 µM each time. The AUC(0-t) at 6 h in data set [1] worked out at 379 ng·h/mL. Moreover, the Activity in data set [2] worked out at 90%. Also, in data set [3], the concentration at 4 h is 9030 ng/g. For the same compound, the Ki on Histamine H3 receptor was 12 nM.

In the case of `COc1ccccc1-c1nnc(N2CCC(N3CCCCC3)CC2)s1`, the Ki at Histamine H3 receptor stood at 40 nM.

Regarding `Clc1cccc(-c2nnc(N3CCC(N4CCCCC4)CC3)s2)c1`, the Ki on Histamine H3 receptor was 49 nM.

On to `COc1ccc(-c2nnc(N3CCC(N4CCCC4)CC3)s2)cc1`, for which the Ki at Histamine H3 receptor amounted to 601 nM.

Regarding `Fc1cc(F)cc(-c2nnc(N3CCC(N4CCCCC4)CC3)s2)c1`, the Ki at Histamine H3 receptor turned out to be 50 nM.

`COc1ccc(-c2nnc(N3CCN(C4CCCC4)CC3)s2)cc1`: the Ki at Histamine H3 receptor is 182 nM.

As for `CC(=O)c1ccccc1-c1nnc(N2CCC(N3CCCCC3)CC2)s1`, the Ki on Histamine H3 receptor was found to be 8.4 nM.

Regarding `c1ccc(-c2nnc(N3CCC(N4CCCCC4)CC3)s2)nc1`, at Histamine H3 receptor, the Ki came out at 30 nM.

As to `COc1cc(OC)cc(-c2nnc(N3CCC(N4CCCCC4)CC3)s2)c1`, the inhibition constant Ki at Histamine H3 receptor came to 15 nM.

For `Fc1cccc(-c2nnc(N3CCC(N4CCCCC4)CC3)s2)c1`, at Histamine H3 receptor, the Ki came out at 62 nM.

As to `COc1cc(C#N)cc(-c2nnc(N3CCC(N4CCCCC4)CC3)s2)c1`, at Histamine H3 receptor, the inhibition constant Ki came out at 12 nM.

Turning to `COc1cccc(-c2nnc(N3CCC(N4CCCCC4)CC3)s2)n1`, the INH at Cytochrome P450 2D6, at Cytochrome P450 3A4 and at Cytochrome P450 2C9 was over 20 µM throughout. In data set [2], this compound yielded an Activity of 74%. In addition, in data set [3], the concentration at 4 h came to 1530 ng/g. Besides, the Ki at Histamine H3 receptor stood at 3.5 nM.

Turning to `c1ccc(-c2nnc(N3CCC(N4CCCCC4)CC3)s2)cc1`, the Ki on Histamine H3 receptor is 80.1 nM.

With `Clc1ccccc1-c1nnc(N2CCC(N3CCCCC3)CC2)s1`, at Histamine H3 receptor, the Ki stood at 69 nM.

Consider `Cc1ccc(-c2nnc(N3CCC(N4CCCCC4)CC3)s2)cc1`, for which, on Histamine H3 receptor, the Ki was 163 nM.
